Experiments:
[1] = target: T1, Beta-galactoside alpha-2,6-sialyltransferase 1 (Homo sapiens, UniProt P15907); assay: Inhibition of recombinant human ST6Gal I incubated for 1 hrs in the presence of CMP-Neu5Ac as donor and LacNAc as acceptor by luminescence based CMP-Glo assay
T1 sequence (P15907 whole entry): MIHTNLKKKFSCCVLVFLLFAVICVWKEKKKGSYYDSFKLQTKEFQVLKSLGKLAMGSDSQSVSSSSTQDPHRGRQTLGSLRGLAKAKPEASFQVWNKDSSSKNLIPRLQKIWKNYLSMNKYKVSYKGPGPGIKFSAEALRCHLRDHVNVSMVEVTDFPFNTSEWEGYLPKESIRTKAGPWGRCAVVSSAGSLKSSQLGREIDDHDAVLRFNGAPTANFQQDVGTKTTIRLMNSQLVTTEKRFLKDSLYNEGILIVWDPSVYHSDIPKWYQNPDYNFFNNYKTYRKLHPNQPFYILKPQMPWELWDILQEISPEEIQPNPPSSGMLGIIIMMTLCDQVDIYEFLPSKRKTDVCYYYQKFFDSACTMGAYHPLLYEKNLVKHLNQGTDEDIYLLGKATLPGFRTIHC
Summary of the method: (§1)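 For hST6Gal I, the Km for CMP-Neu5Ac was determined with acceptor held at 1 mM. Ki was determined only for agents exceeding 50% inhibition at 10 μM in the screen (1 mM acceptor, 100 μM donor). Read-out was luciferase-coupled luminescence of released CMP after a single-hour incubation.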

[2] = target: T2, Beta-galactoside alpha-2,6-sialyltransferase 1 (Homo sapiens) (UniProt P15907); assay: Inhibition of recombinant human ST6Gal I at 10 uM incubated for 1 hrs in the presence of CMP-Neu5Ac as donor and LacNAc as acceptor by luminescence based CMP-Glo assay relative to control
T2 sequence (whole entry): T1 sequence (P15907 whole entry)
Summary of the method: (§2)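 Human enzyme reaction with 1 mM acceptor and 100 μM CMP-Neu5Ac donor. Test agent at 10 or 100 μM, incubated for a single hour. CMP formed as by-product was converted in a luciferase reaction, and luminescence, linear with CMP concentration, was read. Percent inhibition was calculated against control.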

[3] = target: T2, Beta-galactoside alpha-2,6-sialyltransferase 1 (Homo sapiens); assay: Ratio of Km for Substrate activity at recombinant human ST6Gal I to Ki for inhibition of recombinant human ST6Gal I at 10 uM incubated for 1 hrs in the presence of CMP-Neu5Ac as donor and LacNAc as acceptor; summary of the method: as §1
[4] = target: T3, CMP-N-acetylneuraminate-beta-galactosamide-alpha-2,3-sialyltransferase 1 (Homo sapiens) (UniProt Q11201); assay: Inhibition of recombinant human ST3Gal I at 100 uM incubated for 1 hrs in the presence of CMP-Neu5Ac as donor and Gal-beta1,3-GalNAc as acceptor by luminescence based CMP-Glo assay relative to control; summary of the method: as §2
T3 sequence (whole entry): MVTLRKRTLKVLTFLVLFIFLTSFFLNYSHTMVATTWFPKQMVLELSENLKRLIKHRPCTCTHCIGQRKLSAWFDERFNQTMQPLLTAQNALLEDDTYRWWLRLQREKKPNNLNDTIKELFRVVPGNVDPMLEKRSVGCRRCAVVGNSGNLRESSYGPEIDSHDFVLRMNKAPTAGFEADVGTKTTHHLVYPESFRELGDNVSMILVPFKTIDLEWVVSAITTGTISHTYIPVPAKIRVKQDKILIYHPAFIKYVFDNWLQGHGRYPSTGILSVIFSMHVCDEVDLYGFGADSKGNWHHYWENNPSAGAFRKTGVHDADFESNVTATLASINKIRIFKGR

[5] = target: T2, Beta-galactoside alpha-2,6-sialyltransferase 1 (Homo sapiens); assay: Inhibition of recombinant human ST6Gal I at 100 uM incubated for 1 hrs in the presence of CMP-Neu5Ac as donor and LacNAc as acceptor by luminescence based CMP-Glo assay relative to control; summary of the method: as §2

SMILES	inhibition [2] [%]	inhibition [4] [%]	other results
O=c1ccn([C@@H]2O[C@H](COCc3cn(C(c4ccc(F)c(Oc5ccccc5)c4)P(=O)(O)O)nn3)[C@@H](O)[C@H]2O)c(=O)[nH]1 (stereo in doubt; 13c-(s)) [listing 1 of 2 here]	–	–	Ki [1]: 6 µM
O=c1ccn([C@@H]2O[C@H](COCc3cn(C(c4csc5ccccc45)P(=O)(O)O)nn3)[C@@H](O)[C@H]2O)c(=O)[nH]1 (stereo in doubt; 13g-(s))	25	–	–
O=c1ccn([C@@H]2O[C@H](COCc3cn(C(c4ccc(F)c(Oc5ccccc5)c4)P(=O)(O)O)nn3)[C@@H](O)[C@H]2O)c(=O)[nH]1 (stereo in doubt; 13c-(l)) [listing 1 of 2 here]	–	–	Ki [1]: 34 µM
O=c1ccn([C@@H]2O[C@H](COCc3cn(C(c4cccc(OC(F)(F)C(F)F)c4)P(=O)(O)O)nn3)[C@@H](O)[C@H]2O)c(=O)[nH]1 (single isomer, unassigned) [listing 1 of 2 here]	–	–	Ki [1]: 6.7 µM
O=c1ccn([C@@H]2O[C@H](COCc3cn(C(c4cccc(Oc5ccccc5)c4)P(=O)(O)O)nn3)[C@@H](O)[C@H]2O)c(=O)[nH]1 (stereo in doubt; 13a-(l)) [listing 1 of 2 here]	26	2	Ratio [3]: 0.7
O=c1ccn([C@@H]2O[C@H](COCc3cn(C(c4cccc(OC(F)(F)C(F)F)c4)P(=O)(O)O)nn3)[C@@H](O)[C@H]2O)c(=O)[nH]1 (stereo in doubt; 13f-(l)) [listing 2 of 2 here]	–	–	Ki [1]: 3.4 µM
O=c1ccn([C@@H]2O[C@H](COCc3cn(C(c4cccc(Oc5ccccc5)c4)P(=O)(O)O)nn3)[C@@H](O)[C@H]2O)c(=O)[nH]1 (stereo in doubt; 13a-(l)) [listing 2 of 2 here]	–	–	Ki [1]: 50 µM
O=c1ccn([C@@H]2O[C@H](COCc3cn(C(c4cccc(OC(F)(F)C(F)F)c4)P(=O)(O)O)nn3)[C@@H](O)[C@H]2O)c(=O)[nH]1 (single isomer, unassigned) [listing 2 of 2 here]	65	49	Ratio [3]: 5.6
O=c1ccn([C@@H]2O[C@H](COCc3cn(C(c4cccc(C(F)(F)F)c4)P(=O)(O)O)nn3)[C@@H](O)[C@H]2O)c(=O)[nH]1 (single isomer, unassigned; form 2)	39	–	–
O=c1ccn([C@@H]2O[C@H](COCc3cn(C(c4cccc(Oc5ccccc5)c4)P(=O)(O)O)nn3)[C@@H](O)[C@H]2O)c(=O)[nH]1 (stereo in doubt; 13a-(s)) [listing 2 of 2 here]	–	–	Ki [1]: 40 µM

Further lines, with some results ahead:

inhibition [2] [%]	inhibition [4] [%]	SMILES	other results
78	39	O=c1ccn([C@@H]2O[C@H](COCc3cn(C(c4cccc(OC(F)(F)C(F)F)c4)P(=O)(O)O)nn3)[C@@H](O)[C@H]2O)c(=O)[nH]1 (stereo in doubt; 13f-(l)) [listing 1 of 2 here]	Ratio [3]: 11
59	9	O=c1ccn([C@@H]2O[C@H](COCc3cn(C(c4ccc(F)c(Oc5ccccc5)c4)P(=O)(O)O)nn3)[C@@H](O)[C@H]2O)c(=O)[nH]1 (stereo in doubt; 13c-(l)) [listing 2 of 2 here]	Ratio [3]: 1.1
–	43	O=c1ccn([C@@H]2O[C@H](Cn3cc(C(O)c4cccc(Oc5ccccc5)c4)nn3)[C@@H](O)[C@H]2O)c(=O)[nH]1 (some centres undefined)	inhibition [5]: 84%
45	–	O=c1ccn([C@@H]2O[C@H](COCc3cn(C(c4ccc(F)cc4)P(=O)(O)O)nn3)[C@@H](O)[C@H]2O)c(=O)[nH]1 (stereo in doubt; 13d-(l))	–
62	28	O=c1ccn([C@@H]2O[C@H](COCc3cn(C(c4cccc(Oc5ccccc5)c4)P(=O)(O)O)nn3)[C@@H](O)[C@H]2O)c(=O)[nH]1 (stereo in doubt; 13a-(s)) [listing 1 of 2 here]	Ratio [3]: 1
21	–	O=c1ccn([C@@H]2O[C@H](COCc3cn(C(c4csc5ccccc45)P(=O)(O)O)nn3)[C@@H](O)[C@H]2O)c(=O)[nH]1 (stereo in doubt; 13g-(l))	–
57	43	O=c1ccn([C@@H]2O[C@H](COCc3cn(C(c4ccc(F)c(Oc5ccccc5)c4)P(=O)(O)O)nn3)[C@@H](O)[C@H]2O)c(=O)[nH]1 (stereo in doubt; 13c-(s)) [listing 2 of 2 here]	Ratio [3]: 6
41	–	O=c1ccn([C@@H]2O[C@H](COCc3cn(C(c4cccc(OC5CCCC5)c4)P(=O)(O)O)nn3)[C@@H](O)[C@H]2O)c(=O)[nH]1 (single isomer, unassigned)	–
10	–	O=c1ccn([C@@H]2O[C@H](COCc3cn(C(c4cccc(OC5CCCC5)c4)P(=O)(O)O)nn3)[C@@H](O)[C@H]2O)c(=O)[nH]1 (stereo in doubt; 13b-(l))	–
44	–	O=c1ccn([C@@H]2O[C@H](COCc3cn(C(c4ccc(F)cc4)P(=O)(O)O)nn3)[C@@H](O)[C@H]2O)c(=O)[nH]1 (single isomer, unassigned)	–
23	–	O=c1ccn([C@@H]2O[C@H](COCc3cn(C(c4cccc(C(F)(F)F)c4)P(=O)(O)O)nn3)[C@@H](O)[C@H]2O)c(=O)[nH]1 (single isomer, unassigned; form 1)	–
